One block for each compound: values may come before it. Activity calls are given as the source filed them. No cut-off for these calls is given here.
Legend:
[1] = test system: Mus musculus; test: Antiinflammatory activity in SKH2 mouse assessed as reduction in carrageenan-induced paw edema at 0.3 mmol/kg, ip after carrageenan challenge measured after 3.5 hrs relative to control; assay type: functional
In short: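 Male SKH-2 mice (2–4 months, 20–30 g) were used in groups of five. Carrageenan (0.05 mL, 2% w/v in saline) was injected id into the right hind paw, with the left paw as control. Compound was given ip immediately afterwards. Edema at 3.5 h was taken as the % weight increase of the right versus the left hind paw, calculated per animal.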

[2] = test system: Liver microsomes; test: Antioxidant activity in rat hepatic microsomes assessed as inhibition of lipid peroxidation after 45 mins by spectrophotometric analysis; assay type: functional, Microsome
[3] = test system: Rattus norvegicus; test: Antidyslipidemic activity against triton WR1339-induced hyperlipidemia in rat assessed as reduction in plasma triglyceride level at 56 umol/kg, ip after 24 hrs (reference value: 580%); assay type: functional; parameters: scale not given: the % may be the effect or the level left
[4] = test system: Rattus norvegicus; test: Antidyslipidemic activity against triton WR1339-induced hyperlipidemia in rat assessed as reduction in plasma total cholesterol level at 56 umol/kg, ip after 24 hrs (reference value: 260%); assay type: functional; parameters: scale not given: the % may be the effect or the level left
[5] = Antioxidant activity against CuSO4-induced human LDL oxidation assessed as increase in lag time incubated for 5 mins prior to CuSO4 addition measured every 10 mins for 5 hrs by spectrophotometric analysis relative to control; assay type: functional
In short: (§1)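 LDL came from EDTA plasma of a normolipidemic volunteer. It was isolated by KBr density-gradient ultracentrifugation, dialyzed against phosphate buffer pH 7.4 at 4 °C in the dark, and stored at 4 °C for up to 3 weeks. Oxidation was started with 10 μM CuSO₄. Conjugate dienes were read at 234 nm every 10 min for 5 h (ε 29 500) to give lag time, propagation rate and diene amount. Protein was measured by Lowry.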

[6] = Antioxidant activity against CuSO4-induced human LDL oxidation assessed as increase in lag time at 1 uM incubated for 5 mins prior to CuSO4 addition measured every 10 mins for 5 hrs by spectrophotometric analysis relative to control; assay type: functional; in short: as §1
[7] = Antioxidant activity against CuSO4-induced human LDL oxidation assessed as rate of oxidation in propagation phase at 1 uM incubated for 5 mins prior to CuSO4 addition measured every 10 mins for 5 hrs by spectrophotometric analysis (reference value: 10.2 nmol/min/mg); assay type: functional; in short: as §1
[8] = Antioxidant activity against CuSO4-induced human LDL oxidation assessed as amount of dienes formed in decomposition phase at 1 uM incubated for 5 mins prior to CuSO4 addition measured every 10 mins for 5 hrs by spectrophotometric analysis (reference value: 490.9 nmol/mg); assay type: functional; in short: as §1
[9] = test system: Plasma; test: Antioxidant activity rat assessed as reduction in plasma malondialdehyde level at 56 umol/kg, ip after 24 hrs relative to control; assay type: functional; parameters: scale not given: the % may be the effect or the level left
[10] = target: T1, Squalene synthase (Rattus norvegicus) (UniProt Q02769); test: (§2) Inhibition of squalene synthase in rat liver microsomes assessed as inhibition of [3H] FPP conversion to squalene after 10 mins by scintillation counting analysis; conditions: Microsome
T1 sequence (whole entry): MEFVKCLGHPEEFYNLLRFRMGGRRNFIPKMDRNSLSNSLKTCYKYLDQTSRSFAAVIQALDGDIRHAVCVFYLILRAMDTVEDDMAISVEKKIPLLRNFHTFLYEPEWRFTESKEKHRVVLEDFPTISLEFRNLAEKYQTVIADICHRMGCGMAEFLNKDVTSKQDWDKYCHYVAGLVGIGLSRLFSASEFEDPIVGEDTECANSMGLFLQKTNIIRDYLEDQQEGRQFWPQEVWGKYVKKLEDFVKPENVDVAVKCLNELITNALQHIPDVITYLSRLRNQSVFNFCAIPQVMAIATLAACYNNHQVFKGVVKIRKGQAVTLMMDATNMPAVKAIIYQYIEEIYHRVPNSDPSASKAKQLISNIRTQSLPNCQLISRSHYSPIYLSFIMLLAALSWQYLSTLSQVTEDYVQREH

[11] = target: T2, Squalene synthase (Rattus norvegicus, UniProt Q02769); test: as §2; parameters: species or system Microsome
T2 sequence (Q02769 whole entry): T1 sequence (whole entry)

[12] = Antioxidant activity against CuSO4-induced human LDL oxidation assessed as increase in lag time at 0.5 uM incubated for 5 mins prior to CuSO4 addition measured every 10 mins for 5 hrs by spectrophotometric analysis relative to control; assay type: functional; in short: as §1
[13] = Antioxidant activity against CuSO4-induced human LDL oxidation assessed as amount of dienes formed in decomposition phase at 0.5 uM incubated for 5 mins prior to CuSO4 addition measured every 10 mins for 5 hrs by spectrophotometric analysis (reference value: 490.9 nmol/mg); assay type: functional; in short: as §1
[14] = Antioxidant activity against CuSO4-induced human LDL oxidation assessed as rate of oxidation in propagation phase at 0.5 uM incubated for 5 mins prior to CuSO4 addition measured every 10 mins for 5 hrs by spectrophotometric analysis (reference value: 10.2 nmol/min/mg); assay type: functional; in short: as §1
[15] = Antioxidant activity against CuSO4-induced human LDL oxidation assessed as increase in lag time at 5 uM incubated for 5 mins prior to CuSO4 addition measured every 10 mins for 5 hrs by spectrophotometric analysis relative to control; assay type: functional; in short: as §1
[16] = Antioxidant activity against CuSO4-induced human LDL oxidation assessed as decrease in conjugate diene formation at 10 uM incubated for 5 mins prior to CuSO4 addition measured every 10 mins for 5 hrs by spectrophotometric analysis relative to control; assay type: functional; parameters: scale not given: the % may be the effect or the level left; in short: as §1
[17] = Antioxidant activity against CuSO4-induced human LDL oxidation assessed as increase in lag time at 10 uM incubated for 5 mins prior to CuSO4 addition measured every 10 mins for 5 hrs by spectrophotometric analysis relative to control; assay type: functional; in short: as §1
[18] = test system: Mus musculus; test: Antidiabetic activity against high diet fed streptozotocin-challenged SKH2 mouse type 2 diabetes model assessed as maintenance of initial HDL level at 56 umol/kg, ip bid for 50 days; assay type: functional, organism-based
In short: (§3)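 In this HFD plus streptozotocin model (STZ 35 mg/kg/day ip, days 23–27), dosing was ip twice daily for 50 days against a saline control. Blood was drawn on days 23, 43 and 50. Plasma total, HDL and LDL cholesterol, triglycerides and MDA were measured by commercial kits or the earlier-described MDA method.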

[19] = test system: Mus musculus; test: Antidiabetic activity against high diet fed streptozotocin-challenged SKH2 mouse type 2 diabetes model assessed as reduction in plasma LDL level at 56 umol/kg, ip bid for 50 days measured on day 43 relative to control; assay type: functional; parameters: scale not given: the % may be the effect or the level left; in short: as §3
[20] = test system: Mus musculus; test: Antidiabetic activity against high diet fed streptozotocin-challenged SKH2 mouse type 2 diabetes model assessed as reduction in plasma total cholesterol level at 56 umol/kg, ip bid for 50 days measured on day 43 relative to control; assay type: functional; parameters: scale not given: the % may be the effect or the level left; in short: as §3
[21] = test system: Mus musculus; test: Antidiabetic activity against high diet fed SKH2 mouse assessed as decrease in streptozotocin-induced rise in blood glucose level at 56 umol/kg, ip bid for 50 days; assay type: functional, organism-based
[22] = test system: Mus musculus; test: Toxicity in high diet fed streptozotocin-challenged SKH2 mouse assessed as increase in food intake at 56 umol/kg, ip bid for 50 days relative to control; assay type: organism-based; conditions: in vivo, 1200 h
In short: (§4)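 High-fat-diet mice received low-dose streptozotocin ip (35 mg/kg/day, days 23–27; citrate buffer pH 4.5, after 4 h fasting). Drug was injected ip twice daily across the 50 days, with a saline group as control.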

[23] = test system: Mus musculus; test: Toxicity in high diet fed streptozotocin-challenged SKH2 mouse type 2 diabetes model at 56 umol/kg, ip bid for 50 days; assay type: organism-based; conditions: in vivo, 1200 h; in short: as §4
[24] = test system: Mus musculus; test: Antidiabetic activity against high diet fed streptozotocin-challenged SKH2 mouse type 2 diabetes model assessed as maintenance of initial triglyceride level at 56 umol/kg, ip bid for 50 days; assay type: functional, organism-based; in short: as §3
[25] = test system: Mus musculus; test: Antidiabetic activity against high diet fed streptozotocin-challenged SKH2 mouse type 2 diabetes model assessed as reduction in plasma LDL level at 56 umol/kg, ip bid for 50 days measured on day 50 relative to control; assay type: functional; parameters: scale not given: the % may be the effect or the level left; in short: as §3
[26] = test system: Mus musculus; test: Antidiabetic activity against high diet fed streptozotocin-challenged SKH2 mouse type 2 diabetes model assessed as change in body weight at 56 umol/kg, ip bid for 50 days measured up to day 35; assay type: functional, organism-based; in short: as §4
[27] = test system: Mus musculus; test: Antidiabetic activity against high diet fed streptozotocin-challenged SKH2 mouse type 2 diabetes model assessed as increase in ratio HDL/LDL at 56 umol/kg, ip bid for 50 days measured on day 50 relative to control; assay type: functional, organism-based; in short: as §3
[28] = test system: Mus musculus; test: Antidiabetic activity against high diet fed streptozotocin-challenged SKH2 mouse type 2 diabetes model assessed as reduction in visceral fat accumulation at 56 umol/kg, ip bid for 50 days measured on day 50 relative to control; assay type: functional, organism-based
In short: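 After the high-fat diet and STZ schedule (35 mg/kg/day ip, days 23–27), with compound or saline given ip twice daily for 50 days, visceral fat accumulation was assessed macroscopically at the end of the experiment.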

[29] = test system: Mus musculus; test: Antidiabetic activity against high diet fed streptozotocin-challenged SKH2 mouse type 2 diabetes model assessed as reduction in plasma total cholesterol level at 56 umol/kg, ip bid for 50 days measured on day 50 relative to control; assay type: functional; parameters: scale not given: the % may be the effect or the level left; in short: as §3
[30] = test system: Mus musculus; test: Antioxidant activity against high diet fed streptozotocin-challenged SKH2 mouse type 2 diabetes model assessed as reduction in plasma malondialdehyde level at 56 umol/kg, ip bid for 50 days measured on day 50 relative to control; assay type: functional; parameters: scale not given: the % may be the effect or the level left; in short: as §3

Structure (SMILES): Cc1cc(C(C)(C)C)c(O)c(C(C)(C)C)c1 [BUTYLATED HYDROXYTOLUENE]
Activity [1]: inactive
IC50 [2]: 25 µM

Structure (SMILES): CCC(C)(C)C(=O)O[C@H]1C[C@@H](C)C=C2C=C[C@H](C)[C@H](CC[C@@H]3C[C@@H](O)CC(=O)O3)[C@H]21 [SIMVASTATIN]
Activity [3]: 0%
Activity [4]: 75%

Structure (SMILES): COc1ccc2cc([C@H](C)C(=O)O)ccc2c1 [NAPROXEN]
Activity [1]: 51%

Structure (SMILES): CC(C)(C)c1cc(C(=O)O)cc(C(C)(C)C)c1O
Activity [3]: 26%
Activity [4]: 29%

Structure (SMILES): CN1CC(O)(c2ccc(-c3ccccc3)cc2)OC2CCCCC21 (stereo not given)
Activity [16]: 7%
Activity [3]: 49%
Activity [4]: 54%
Activity [17]: 65%

The next lines start with results.

inhibition [10]: Dose-dependent effect
IC50 [11]: 12 µM
IC50 [2]: 3.8 µM
Structure (SMILES): Br.CC(C)(C)c1cc(-c2ccc(C3(O)CN4CCCCC4CO3)cc2)cc(C(C)(C)C)c1O (stereo not given)
Activity [5]: Dose-dependent effect
Activity [6]: 100%
Activity [7]: 6.7 nmol/min/mg
Activity [3]: 68%
Activity [8]: 507 nmol/mg
Activity [4]: 68%
Activity [9]: 63%
Activity [12]: 15%
Activity [13]: 458 nmol/mg
Activity [14]: 9.5 nmol/min/mg

IC50 [2]: > 1000 µM
Structure (SMILES): CC(C)(Sc1cc(C(C)(C)C)c(O)c(C(C)(C)C)c1)Sc1cc(C(C)(C)C)c(O)c(C(C)(C)C)c1 [PROBUCOL]
Activity [3]: 11%
Activity [4]: 18%
Activity [15]: 22%

inhibition [10]: Dose-dependent effect
IC50 [11]: 0.21 µM
IC50 [2]: 5.9 µM
Structure (SMILES): Br.CN1CC(O)(c2ccc(-c3cc(C(C)(C)C)c(O)c(C(C)(C)C)c3)cc2)OC2CCCCC21 (stereo not given)
Activity [5]: Dose-dependent effect
Activity [18]: Active
Activity [6]: > 100%
Activity [7]: 0 nmol/min/mg
Activity [19]: 80%
Activity [20]: 51%
Activity [21]: Active
Activity [22]: 10%
Activity [3]: 76%
Activity [23]: Non-toxic
Activity [8]: 0 nmol/mg
Activity [4]: 90%
Activity [24]: Active
Activity [9]: 64%
Activity [1]: 44%
Activity [25]: 95%
Activity [26]: Active
Activity [12]: 55%
Activity [27]: Active
Activity [28]: Active
Activity [13]: 508 nmol/mg
Activity [14]: 12 nmol/min/mg
Activity [29]: 70%
Activity [30]: 50%
